From PubChem
A selection: hits, their analogues and other compounds. The true share with any hit is near 5.1%.
STAT3 act: activators of IL-6 induced STAT3 signaling; U3A cells, IL-6 STAT3-luciferase reporter, luminescence; 100% = signal with IL-6 EC80 alone; AID 871; activation (% of control), % at 5.6 µM; hit rate 0.91% among 190,000;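 active = activation above the screen-wide mean of compound activation plus 3 SD, cut at about 130% in these data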
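System – human U3A cells carrying STAT3-luciferase construct · Probe or stimulus – Interleukin-6, 33 ng/mL · Schedule – compound 1 h, then IL-6 6 h at 37 °C · Signal – luminescence from STAT3-driven luciferase reporter · Evaluation – percent of IL-6-only median luminescence · Benchmarks – IL-6-only high control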
STAT1 inh: reduces IFN-gamma driven STAT1 reporter signal; NIH 3T3 STAT1-luciferase reporter, luminescence; inhibition, % at 5.5 µM; AID 920; hit rate 0.35% among 200,000;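 active = inhibition above a set limit, the mean inhibition across all tested compounds plus 3 SD, cut at about 34% in these data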
NF-kB neuron act: compounds increasing NF-kB expression in human neuronal cells; fold change at 12.5 µM; hit rate 1.6% among 190,000; NF-kB reporter expression; hits give high values; in the data active = fold change above about 3.3
STAT3 inh-1: STAT3 signaling inhibition; U3A cells, IL-6 STAT3-luciferase reporter, luminescence; host cell line lacks STAT1; inhibition, % at 5.5 µM; hit rate 0.89% among 190,000; AID 862;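 active = inhibition above the mean inhibition across all screened compounds plus 3 SD, cut at about 44% in these data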
APP 5'UTR act: APP 5'UTR luciferase reporter activation; SH-SY5Y APP 5'UTR luciferase reporter, luminescence; zero percent = DMSO vehicle wells; activation, % at 2 µM; hit rate 1% among 190,000; AID 1276;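 active = activation above a set limit, based on mean plus 3 SD of controls, cut at about 140% in these data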
STAT1 act: STAT1 signaling activation | NIH 3T3 STAT1-luciferase reporter, IFN-gamma, luminescence; 100% = IFN-gamma alone, no compound | activation (% of control), % at 5.5 µM | hit rate 2.6% among 200,000 | AID 932;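 active = activation above the screen-wide mean activation plus 3 SD, cut at about 130% in these data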
STAT3 inh-2: STAT3 inhibition, confirmation assay; shares compounds with STAT3 inh-1; U3A cells, IL-6 STAT3 luciferase reporter, luminescence; cell line lacks STAT1; inhibition, % at 5.7 µM; hit rate 45% among 1,200; AID 1265;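 active = inhibition above the hit cutoff computed for the primary STAT3 screen, cut at about 44% in these data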
NFkB inh 2: NF-kappaB inhibition in STAT3 inhibitor counter-screen | hit rate 36% among 1,200 | HEK293T NF-kB luciferase reporter, TNF-alpha induced | AID 1308 | shares compounds with STAT3 inh-1 | inhibition, % at 5.7 µM;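 active = inhibition above the mean of solvent-only control wells plus 3 SD, cutoff set per campaign, cut at about 13% in these data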
STAT1 inh 2: counter-screen for STAT3 inhibitors: STAT1 inhibition. shares compounds with STAT3 inh-1. NIH 3T3 STAT1-luciferase reporter, IFN-gamma induced, luminescence. inhibition, % at 5.7 µM. hit rate 27% among 1,200;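 active = inhibition above the mean plus 3 SD of solvent-only control wells, limit set per screening run, cut at about 16% in these data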
STAT1 activ conf: confirmation of STAT1 signaling activators; shares compounds with STAT1 act; NIH 3T3 STAT1-luciferase reporter, IFN-gamma potentiation, luminescence; 100% = IFN-gamma EC80 alone, no compound; activation (% of control), % at 5.7 µM; hit rate 97% among 1,200;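 active = activation above a set limit carried over from the earlier primary STAT1 screen, cut at about 140% in these data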
NFkB act: counter-screen for STAT1 activators: NF-kappaB activation; shares compounds with STAT1 act; HEK293T NF-kB luciferase reporter, TNF-alpha stimulated, luminescence; 100% = TNF-alpha with vehicle only; activation (% of control), % at 5.7 µM; hit rate 43% among 1,200;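 active = activation above the mean of solvent-only control wells plus 3 SD, set per campaign, cut at about 130% in these data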;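 note: TNF-alpha given at a submaximal dose yielding about 80% of full reporter signal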
STAT3 act 2: counter-screen for STAT1 activators: human STAT3 activation; AID 1316; shares compounds with STAT1 act; hit rate 46% among 1,200; U3A cells STAT3-luciferase reporter, IL-6, luminescence; cells lack STAT1; 100 = IL-6 alone, no compound effect; activation (% of control), % at 5.7 µM;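 active = activation above the solvent-only control well mean plus 3 SD, set per plate batch, cut at about 110% in these data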;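 note: higher means more STAT3 reporter activation so hits are non-selective activators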
Hits are given with their value; - = inactive; . = no result given.

SMILES	STAT3 act	STAT1 inh	NF-kB neuron act	STAT3 inh-1	APP 5'UTR act	STAT1 act	STAT3 inh-2	NFkB inh 2	STAT1 inh 2	others
Cc1cc(CSc2ccccc2)ccc1NC(=O)c1ccc(CN2CCOCC2)cc1	-	-	-	73	-	-	79	30	17
COc1cccc(CNC(=O)CN2CCC(c3nc4ccc(C)cc4[nH]3)CC2)c1	-	-	-	-	-	-	.	.	.
CCCCCC(=O)N/N=C(\C)c1ccccn1	-	-	-	-	-	-	.	.	.
O=C(NCCCN1CCOCC1)c1cccc(S(=O)(=O)Nc2cc(Cl)ccc2Cl)c1	-	-	-	-	-	-	.	.	.
CN(C)c1ccc(N/C=C/C(=O)c2ccco2)cc1	-	-	-	60	.	-	-	25	-
CCOC(=O)c1oc2ccc(S(=O)(=O)n3nc(-c4ccccc4)cc3N)cc2c1C	-	-	-	54	-	-	-	13	-
Cn1ncc(Cl)c1C(=O)N1CCN(c2ncccn2)CC1	-	-	-	-	-	-	.	.	.
Cc1oc(-c2ccccc2)cc1C(=O)Nc1ccc2ccccc2c1	-	-	-	-	-	-	.	.	.
CCN(CC(=O)Nc1c(F)cccc1F)C(=O)CCc1ccc(OC)cc1	-	-	-	-	-	-	.	.	.
COC(=O)CSc1cc(C)nc2ccc(OC)cc12	-	-	-	-	-	-	.	.	.
CCc1ccc(NC(=O)c2ccc(C3SCC(=O)N3CCc3ccccc3)cc2)cc1 (stereo unspecified)	-	-	-	46	-	-	48	15	-
O=C(CN1CCOCC1)Nc1ccc(Oc2ccccc2)cc1	-	-	-	-	-	-	.	.	.
COC(=O)Oc1ccc(/C=N/NC(=O)CSCc2ccccc2Br)cc1OC	-	-	-	58	-	-	66	-	-
CCOc1ccc2nc3sc(C(=O)N4CCN(C)CC4)c(N)c3cc2c1	-	-	-	-	-	-	.	.	.
O=C(NCc1ccc(F)cc1)c1cc(-c2ccco2)on1	-	-	-	-	-	-	.	.	.
Cn1cnc2c(=O)[nH]cc([N+](=O)[O-])c21	-	-	-	-	-	-	.	.	.
Cc1cc(C(=O)NC2=NCCS2)cs1	-	-	-	-	-	-	.	.	.
Cc1ccc(-c2cc3nc4c(c(=O)n3[nH]2)CCCC4)cc1	-	-	.	44	-	174	-	-	-	STAT1 activ conf=232;NFkB act=-;STAT3 act 2=-
NS(=O)(=O)c1ccc(CCN=C(NS(=O)(=O)c2cccs2)c2ccccc2)cc1	-	-	-	-	-	-	.	.	.
COc1ccc(-c2cc(C)nc3c(-c4ccccc4)cnn23)cc1	-	-	.	51	168	167	-	-	-	STAT1 activ conf=266;NFkB act=-;STAT3 act 2=-
COc1cccc(CN(C)C(=O)c2cc(COc3ccc4ncccc4c3)on2)c1	-	35	-	74	-	-	64	18	19
O=c1c2sc(-c3ccccc3)cc2nc2n1CCC2	-	-	3.9	49	-	-	-	-	-
O=C(C(Cl)Cl)N1c2ccccc2OCC1c1ccccc1 (stereo unspecified)	-	-	-	50	-	-	-	-	-
